Source: ChEMBL document CHEMBL1123350, “Synthesis and beta-adrenergic receptor blocking potency of 1-(substituted amino)-3-(4-indolyloxy)propan-2-ols” (J Med Chem, 1986)

What was measured:
[1] = Distribution coefficient value of the compound; format: physicochemical; conditions: octanol/water
Procedure, shortened: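 Shake-flask partition between 0.1 M potassium phosphate pH 7.4 and 1-octanol, each phase presaturated with the other. Compound at 0.1–1.0 mg/mL in buffer, shaken 30 min, left 10 min, spun 600g 10 min at room temperature. Aqueous-phase absorbance read before and after partition at a per-compound wavelength. D = (Aorig−Aextr)/(Aextr·f), with f the octanol:buffer volume ratio. Run twice.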

[2] = In vitro for binding affinity against beta adrenergic receptor in rat cerebellum; format: tissue-based
Procedure, shortened: (§1)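 Male Sprague–Dawley rat cortex or cerebellum membranes, washed in HEPES–EDTA pH 7.5 and resuspended in NaCl–Tris–MgCl2 pH 7.5. Bound ligand collected by filtration and gamma-counted; isoproterenol 25 μM defines nonspecific binding. IC50 and Hill n by nonlinear regression; Ki by Cheng–Prusoff for the eutomer. Run at least twice.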

Rattus norvegicus = species: Rattus norvegicus; experiment: Hill coefficient value assayed against rat beta adrenergic receptor; procedure, shortened: as §1
[3] = In vitro for binding affinity against beta adrenergic receptor in rat cortex; procedure, shortened: as §1

## OC(CNCCc1ccc(Cl)c(Cl)c1)COc1cccc2[nH]ccc12 (stereo not given)
[1]
  logD: 2.5
[2]
  Ki: 11 nM
Rattus norvegicus
  Hill coefficient: > 0.9
[3]
  Ki: 6 nM

## OC(CNCCc1ccccc1)COc1cccc2[nH]ccc12 (stereo not given)
[1]
  logD: 1.7
[2]
  Ki: 4 nM
Rattus norvegicus
  Hill coefficient: > 0.9
[3]
  Ki: 5 nM

## OC(CNCc1ccccc1F)COc1cccc2[nH]ccc12 (stereo not given)
[1]
  logD: 2
[2]
  Ki: 45 nM
Rattus norvegicus
  Hill coefficient: > 0.9
[3]
  Ki: 60 nM

## CC(C)NCC(O)COc1cccc2[nH]ccc12 (stereo not given) [PINDOLOL]
[1]
  logD: -0.3
[2]
  Ki: 1 nM
Rattus norvegicus
  Hill coefficient: > 0.9
[3]
  Ki: 1 nM

## O=[N+]([O-])c1ccc(CCNCC(O)COc2cccc3[nH]ccc23)cc1 (stereo not given)
[1]
  logD: 1.5
[2]
  Ki: 8 nM
Rattus norvegicus
  Hill coefficient: > 0.9
[3]
  Ki: 5 nM

## COc1ccc(CCNCC(O)COc2cccc3[nH]ccc23)cc1OC (stereo not given)
[1]
  logD: 1.1
[2]
  Ki: 7 nM
Rattus norvegicus
  Hill coefficient: > 0.9
[3]
  Ki: 3 nM

## OC(CNCCc1ccc(F)cc1)COc1cccc2[nH]ccc12 (stereo not given)
[1]
  logD: 2
[2]
  Ki: 4 nM
Rattus norvegicus
  Hill coefficient: > 0.9
[3]
  Ki: 5 nM

## CC(C)(CO)NCC(O)COc1cccc2[nH]ccc12 (stereo not given)
[1]
  logD: -0.6
[2]
  Ki: 2 nM
Rattus norvegicus
  Hill coefficient: > 0.9
[3]
  Ki: 2 nM

## Nc1ccc(CCNCC(O)COc2cccc3[nH]ccc23)cc1 (stereo not given)
[1]
  logD: 0.3
[2]
  Ki: 22 nM
Rattus norvegicus
  Hill coefficient: > 0.9
[3]
  Ki: 25 nM

## OC(CNCc1ccc(F)cc1)COc1cccc2[nH]ccc12 (stereo not given)
[1]
  logD: 1.9
[2]
  Ki: 80 nM
Rattus norvegicus
  Hill coefficient: > 0.9
[3]
  Ki: 125 nM
